From ChEMBL document CHEMBL3286225, “Novel carboline derivatives as potent antifungal lead compounds: design, synthesis, and biological evaluation” (ACS Med Chem Lett, 2014)
≈ marks a conversion by molar mass, not a printed value. Calls of active or inactive are those of the source. No cut-off for these calls is given here.

Tests used:
Candida albicans [1] = assay: Antifungal activity against fluconazole-sensitive Candida albicans SC5314 assessed as cell membrane damage at 8 ug/ml after 8 hrs by TEM analysis; format: functional, organism-based
Method in brief: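 Transmission electron microscopy of C. albicans SC5314 cells exposed to 8 μg/mL drug for 8 h; untreated cells as reference; cell wall, membrane, cytoplasm and vacuole morphology inspected.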

CYP2C19 = CYP2C19 (Homo sapiens, UniProt P33261); assay: Inhibition of CYP2C19 in human liver microsomes assessed as S-mephenytoin conversion to 4'-hydroxy mephenytoin at 0.25 uM preincubated for 10 mins followed by NADPH addition measured after 15 mins by LC-MS/MS analysis relative to control; format: ADME; details: probe S-mephenytoin
Candida albicans [2] = assay: Antifungal activity against fluconazole-resistant Candida albicans 805 after 24 hrs by serial dilution method in presence of fluconazole; format: functional
Method in brief: (§1)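 Tested in combination with fluconazole against each fluconazole-resistant C. albicans strain. Interaction was scored by fractional inhibitory concentration index (FICI): synergy at FICI ≤ 0.5, indifference at 0.5 < FICI ≤ 4, antagonism at FICI > 4.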

CYP2C9 [3] = molecular target: T1, CYP2C9 (Homo sapiens, UniProt P11712); assay: Inhibition of CYP2C9 in human liver microsomes assessed as tolbutamide conversion to 4-hydroxy tolbutamide at 25 uM preincubated for 10 mins followed by NADPH addition measured after 15 mins by LC-MS/MS analysis relative to control; format: ADME; details: probe tolbutamide
Candida albicans [4] = assay: Antifungal activity against fluconazole-resistant Candida albicans 07109 after 24 hrs by serial dilution method; format: functional; details: Candida albicans, 07109, 24 h
Candida albicans [5] = assay: Antifungal activity against fluconazole-resistant Candida albicans 07109 after 24 hrs by serial dilution method in presence of fluconazole; format: functional; method in brief: as §1
Candida albicans [6] = assay: Inhibition of biofilm formation of fluconazole-resistant Candida albicans 103 after 48 hrs by XTT assay; format: functional, organism-based
Method in brief: (§2)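 Biofilm formation by C. albicans SC5314 or 103 in presence of 2–64 μg/mL drug (fluconazole 64 μg/mL reference); quantified by XTT reduction as % of blank control; mean ± standard deviation of three independent experiments, ANOVA and Student t test.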

Cytochrome P450 3A4 [7] = molecular target: T2, Cytochrome P450 3A4 (Homo sapiens, UniProt P08684); assay: Inhibition of CYP3A4 in human liver microsomes assessed as midazolam conversion to 1'-hydroxy midazolam preincubated for 10 mins followed by NADPH addition measured after 15 mins by LC-MS/MS analysis; format: ADME
Candida albicans [8] = assay: Antifungal activity against fluconazole-sensitive Candida albicans SC5314 assessed as thickening of middle sphere of cell wall at 8 ug/ml after 8 hrs by TEM analysis; format: functional, organism-based
Method in brief: (§3)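 Transmission electron microscopy of C. albicans SC5314 cells exposed to 8 μg/mL for 8 h. Untreated cells and cells given fluconazole 8 μg/mL for 8 h served as controls. Cell wall layers, cytoplasmic density and vacuole shape were compared by eye.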

Candida albicans [9] = assay: Antifungal activity against fluconazole-resistant Candida albicans 100 after 24 hrs by serial dilution method in presence of fluconazole; format: functional; method in brief: as §1
Candida albicans [10] = assay: Antifungal activity against fluconazole-sensitive Candida albicans SC5314 assessed as change in ergosterol composition at 8 ug/ml after 24 hrs by GC-MS analysis (reference value: 90%); format: functional
Method in brief: (§4)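 C. albicans SC5314 exposed to 8 μg/mL for 24 h, sterols analysed by GC-MS with cholesterol internal standard; each sterol expressed as % of total sterol fraction versus no-drug control; average of three independent experiments.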

Candida albicans [11] = assay: Antifungal activity against fluconazole-sensitive Candida albicans SC5314 assessed as change in obtusifoliol composition at 8 ug/ml after 24 hrs by GC-MS analysis relative to control; format: functional; method in brief: as §4
Cytochrome P450 2C9 = Cytochrome P450 2C9 (Homo sapiens, UniProt P11712); assay: Inhibition of CYP2C9 in human liver microsomes assessed as tolbutamide conversion to 4-hydroxy tolbutamide preincubated for 10 mins followed by NADPH addition measured after 15 mins by LC-MS/MS analysis; format: ADME
Candida albicans [12] = assay: Inhibition of hyphal growth of fluconazole-sensitive Candida albicans SC5314 assessed as appearance of pseudohyphal form at 2 ug/ml after 16 hrs by light microscopic analysis; format: functional, organism-based
Method in brief: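 C. albicans SC5314 was grown in RPMI 1640 at 37 °C for 16 h, without compound or with 2–8 μg/mL. A fluconazole 8 μg/mL control was included. Cell morphology (hyphae, pseudohyphae, budding yeast) was then scored by microscopy.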

Candida albicans [13] = assay: Inhibition of biofilm formation of fluconazole-sensitive Candida albicans SC5314 at 64 ug/ml after 48 hrs by XTT assay relative to control; format: functional; details: SC5314, 48 h; method in brief: as §2
CYP2C9 [14] = molecular target: T1, CYP2C9; assay: Inhibition of CYP2C9 in human liver microsomes assessed as tolbutamide conversion to 4-hydroxy tolbutamide at 0.25 uM preincubated for 10 mins followed by NADPH addition measured after 15 mins by LC-MS/MS analysis relative to control; format: ADME; details: probe tolbutamide
Candida albicans [15] = assay: Antifungal activity against fluconazole-sensitive Candida albicans SC5314 assessed as change in eburicol composition at 8 ug/ml after 24 hrs by GC-MS analysis relative to control; format: functional; method in brief: as §4
Cytochrome P450 3A4 [16] = molecular target: T2, Cytochrome P450 3A4; assay: Inhibition of CYP3A4 in human liver microsomes assessed as testosterone conversion to 6-hydroxy testosterone preincubated for 10 mins followed by NADPH addition measured after 15 mins by LC-MS/MS analysis; format: ADME
Candida albicans [17] = assay: Antifungal activity against fluconazole-resistant Candida albicans 100 after 24 hrs by serial dilution method; format: functional; details: Candida albicans, 100, 24 h
Candida albicans [18] = assay: Antifungal activity against fluconazole-sensitive Candida albicans SC5314 assessed as thinning of outer sphere of cell wall at 8 ug/ml after 8 hrs by TEM analysis; format: functional, organism-based; method in brief: as §3
Candida albicans [19] = assay: Inhibition of biofilm formation of fluconazole-resistant Candida albicans 103 at 32 ug/ml after 48 hrs by XTT assay; format: functional; details: Candida albicans, 103, 48 h; method in brief: as §2
Candida albicans [20] = assay: Inhibition of biofilm formation of fluconazole-sensitive Candida albicans SC5314 after 48 hrs by XTT assay; format: functional, organism-based
Method in brief: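 Biofilm formation by C. albicans SC5314 was tested with compound at 2–64 μg/mL. Untreated and fluconazole 64 μg/mL controls were included. Biofilm was quantified by XTT reduction and expressed as % of untreated control. Mean ± SD of three independent experiments; ANOVA and Student t test, p<0.05.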

Candida albicans [21] = assay: Antifungal activity against fluconazole-sensitive Candida albicans SC5314 after 24 hrs by serial dilution method; format: functional; details: SC5314, 24 h

T2 sequence (P08684 whole entry): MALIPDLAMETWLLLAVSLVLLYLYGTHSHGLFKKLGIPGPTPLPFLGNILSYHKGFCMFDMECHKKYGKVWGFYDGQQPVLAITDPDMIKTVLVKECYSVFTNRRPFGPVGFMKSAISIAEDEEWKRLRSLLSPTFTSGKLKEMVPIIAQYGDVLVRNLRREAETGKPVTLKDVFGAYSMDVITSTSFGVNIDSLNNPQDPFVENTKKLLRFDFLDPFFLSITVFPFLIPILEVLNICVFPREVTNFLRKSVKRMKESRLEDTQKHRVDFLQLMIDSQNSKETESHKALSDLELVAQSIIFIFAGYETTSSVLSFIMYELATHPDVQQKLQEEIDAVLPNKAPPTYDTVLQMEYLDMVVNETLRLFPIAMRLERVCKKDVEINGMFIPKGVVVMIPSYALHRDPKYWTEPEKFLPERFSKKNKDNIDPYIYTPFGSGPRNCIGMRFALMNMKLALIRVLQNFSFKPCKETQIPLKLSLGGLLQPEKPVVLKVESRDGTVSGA
T1 sequence (P11712 whole entry): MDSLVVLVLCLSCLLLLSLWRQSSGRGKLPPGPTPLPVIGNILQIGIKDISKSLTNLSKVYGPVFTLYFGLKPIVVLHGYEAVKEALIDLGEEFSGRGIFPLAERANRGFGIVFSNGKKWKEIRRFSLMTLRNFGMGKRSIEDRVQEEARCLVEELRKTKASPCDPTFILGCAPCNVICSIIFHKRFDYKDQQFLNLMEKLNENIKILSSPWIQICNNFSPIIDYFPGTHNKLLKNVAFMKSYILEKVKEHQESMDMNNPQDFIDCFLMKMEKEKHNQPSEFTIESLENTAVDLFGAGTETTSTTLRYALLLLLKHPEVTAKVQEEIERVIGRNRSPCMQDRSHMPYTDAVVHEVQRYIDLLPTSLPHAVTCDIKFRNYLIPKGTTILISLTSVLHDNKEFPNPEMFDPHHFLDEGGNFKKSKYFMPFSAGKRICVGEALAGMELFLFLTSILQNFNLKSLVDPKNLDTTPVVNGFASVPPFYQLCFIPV
Sequence of CYP2C19 (P33261 whole entry): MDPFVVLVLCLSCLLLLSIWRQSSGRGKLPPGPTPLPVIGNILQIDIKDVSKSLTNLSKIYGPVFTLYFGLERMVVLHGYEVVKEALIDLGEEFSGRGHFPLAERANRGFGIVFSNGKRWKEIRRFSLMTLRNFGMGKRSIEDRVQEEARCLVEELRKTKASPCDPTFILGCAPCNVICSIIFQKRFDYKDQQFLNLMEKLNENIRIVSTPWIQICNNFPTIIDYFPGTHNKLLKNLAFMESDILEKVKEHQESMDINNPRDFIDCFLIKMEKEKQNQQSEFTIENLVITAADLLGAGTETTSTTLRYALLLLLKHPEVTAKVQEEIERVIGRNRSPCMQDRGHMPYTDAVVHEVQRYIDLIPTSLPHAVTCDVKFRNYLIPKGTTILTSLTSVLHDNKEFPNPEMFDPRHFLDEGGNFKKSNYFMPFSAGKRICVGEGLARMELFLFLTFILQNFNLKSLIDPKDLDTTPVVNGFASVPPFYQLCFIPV
Sequence of Cytochrome P450 2C9 (P11712 whole entry): as the sequence (P11712 whole entry) above

## Fc1ccc2c(c1)c1c(n2CCCOc2ccc(Cl)cc2)CCNC1
Candida albicans [1]
  Activity: inactive
CYP2C19
  inhibition at 0.25 h, 0.25 µM: 4%
Candida albicans [2]
  fractional inhibitory concentration index (FICI): 0.252
CYP2C9 [3]
  inhibition at 0.25 h, 25 µM: 36%
Candida albicans [4]
  MIC80: 4 µg/mL (≈ 11.1 µM)
Candida albicans [5]
  fractional inhibitory concentration index (FICI): 0.252
Candida albicans [6]
  inhibition: Dose-dependent effect
Cytochrome P450 3A4 [7]
  IC50: 50 µM
Candida albicans [8]
  Activity: Active
Candida albicans [9]
  fractional inhibitory concentration index (FICI): 0.252
Candida albicans [10]
  Activity: 40.2%
Candida albicans [11]
  Activity: 3.7%
Cytochrome P450 2C9
  IC50: > 25 µM
Candida albicans [12]
  growth inhibition (GI): Active
Candida albicans [13]
  inhibition at 64 µg/mL: > 80%
CYP2C9 [14]
  inhibition at 0.25 h, 0.25 µM: -2%
Candida albicans [15]
  Activity: 12.4%
Cytochrome P450 3A4 [16]
  IC50: 25 µM
Candida albicans [17]
  MIC80: 4 µg/mL (≈ 11.1 µM)
Candida albicans [18]
  Activity: Active
Candida albicans [19]
  inhibition at 32 µg/mL: > 75%
Candida albicans [20]
  inhibition: Dose-dependent effect
Candida albicans [21]
  MIC80: 2 µg/mL (≈ 5.57 µM)
